Measurements taken from ChEMBL document CHEMBL1129363, “(S)-13-[(dimethylamino)methyl]-10,11,14,15-tetrahydro-4,9:16, 21-dimetheno-1H, 13H-dibenzo[e,k]pyrrolo[3,4-h][1,4,13]oxadiazacyclohexadecene-1,3(2H)-d ione (LY333531) and related analogues: isozyme selective inhibitors of protein kinase C beta” (J Med Chem, 1996).

Tests used:
[1] = Concentration for 50% cell death determined by lysosomal staining in the neutral red viability assay.; details: read-out: Tox50
Outline: (§1)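 Bovine retinal capillary endothelial cells, passages 3–10, were grown to confluence (10⁵ cells/well) in EGM with 10% FBS. Medium was switched to DME with 10% FBS 24 h before the assay. Compound in DMSO was added for 48 h at 37 °C. Viability was read by neutral red lysosomal staining, and the value is the concentration giving 50% cell death.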

[2] = biological target: Protein kinase C delta type (Homo sapiens, UniProt Q05655); test: Inhibition of Protein kinase C delta
Sequence of Protein kinase C delta type (Q05655 whole entry): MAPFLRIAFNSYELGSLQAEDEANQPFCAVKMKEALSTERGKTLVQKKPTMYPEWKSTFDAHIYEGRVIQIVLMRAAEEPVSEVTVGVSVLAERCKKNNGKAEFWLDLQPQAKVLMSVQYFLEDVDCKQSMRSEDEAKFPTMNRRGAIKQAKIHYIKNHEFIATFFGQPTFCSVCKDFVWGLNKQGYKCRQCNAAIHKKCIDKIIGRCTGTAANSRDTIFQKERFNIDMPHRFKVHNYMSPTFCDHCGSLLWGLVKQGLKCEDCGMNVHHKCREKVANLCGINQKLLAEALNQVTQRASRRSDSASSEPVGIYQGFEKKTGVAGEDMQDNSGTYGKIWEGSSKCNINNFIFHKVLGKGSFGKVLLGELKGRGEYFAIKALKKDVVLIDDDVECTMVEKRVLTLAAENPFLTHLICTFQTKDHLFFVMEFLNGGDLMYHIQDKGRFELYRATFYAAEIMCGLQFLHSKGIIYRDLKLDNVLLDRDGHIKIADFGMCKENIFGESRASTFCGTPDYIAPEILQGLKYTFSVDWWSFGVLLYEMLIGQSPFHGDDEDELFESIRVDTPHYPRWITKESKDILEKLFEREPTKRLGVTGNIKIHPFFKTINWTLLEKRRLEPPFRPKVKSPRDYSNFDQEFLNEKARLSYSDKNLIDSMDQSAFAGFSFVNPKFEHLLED

[3] = biological target: Protein kinase C gamma type (Homo sapiens, UniProt P05129); test: Inhibition of Protein kinase C gamma
[4] = biological target: Proto-oncogene tyrosine-protein kinase Src (Homo sapiens, UniProt P12931); test: Inhibition of src kinase
Sequence of Proto-oncogene tyrosine-protein kinase Src (P12931 2-536 limits assumed): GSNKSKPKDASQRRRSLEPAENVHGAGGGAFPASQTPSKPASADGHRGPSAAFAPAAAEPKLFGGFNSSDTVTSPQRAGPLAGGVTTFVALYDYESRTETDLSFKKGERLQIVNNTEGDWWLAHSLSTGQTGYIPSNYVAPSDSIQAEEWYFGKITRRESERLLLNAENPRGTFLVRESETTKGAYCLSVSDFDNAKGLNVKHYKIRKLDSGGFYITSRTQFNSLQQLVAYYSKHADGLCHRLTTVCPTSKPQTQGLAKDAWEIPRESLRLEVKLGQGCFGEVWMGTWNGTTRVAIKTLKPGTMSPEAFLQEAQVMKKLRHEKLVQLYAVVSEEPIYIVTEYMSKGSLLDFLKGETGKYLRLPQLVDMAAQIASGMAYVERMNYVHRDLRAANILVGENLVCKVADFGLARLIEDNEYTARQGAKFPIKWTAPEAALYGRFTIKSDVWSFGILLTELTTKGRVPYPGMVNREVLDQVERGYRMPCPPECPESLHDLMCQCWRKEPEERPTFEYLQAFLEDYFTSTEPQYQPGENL

[5] = biological target: T1, Protein kinase C beta type (Homo sapiens, UniProt P05771); test: Inhibition of Protein kinase C beta 2
T1 sequence (P05771 whole entry): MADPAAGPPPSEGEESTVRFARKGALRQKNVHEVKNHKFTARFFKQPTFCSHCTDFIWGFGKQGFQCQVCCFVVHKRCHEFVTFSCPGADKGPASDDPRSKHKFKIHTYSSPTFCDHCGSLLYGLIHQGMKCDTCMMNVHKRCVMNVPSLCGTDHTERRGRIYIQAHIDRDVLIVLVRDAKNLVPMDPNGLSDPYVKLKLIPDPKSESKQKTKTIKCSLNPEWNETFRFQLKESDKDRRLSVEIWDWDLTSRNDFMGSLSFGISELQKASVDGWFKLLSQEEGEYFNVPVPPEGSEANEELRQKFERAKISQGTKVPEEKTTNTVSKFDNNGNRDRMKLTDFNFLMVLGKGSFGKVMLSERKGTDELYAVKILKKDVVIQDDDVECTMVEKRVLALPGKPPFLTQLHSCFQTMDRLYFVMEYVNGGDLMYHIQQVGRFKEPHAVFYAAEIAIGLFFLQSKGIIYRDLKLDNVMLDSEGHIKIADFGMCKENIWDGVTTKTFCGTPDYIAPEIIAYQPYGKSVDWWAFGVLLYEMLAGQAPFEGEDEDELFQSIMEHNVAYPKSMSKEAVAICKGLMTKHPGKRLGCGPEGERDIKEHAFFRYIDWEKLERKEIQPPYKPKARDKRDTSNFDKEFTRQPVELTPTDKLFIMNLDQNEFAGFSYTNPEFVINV

[6] = biological target: Protein kinase C alpha type (Homo sapiens, UniProt P17252); test: Inhibition of Protein kinase C alpha
[7] = Effective concentration for 50% inhibition of endothelial cell- based plasminogen activator activity relative to control by beta-PDBu stimulation; assay type: functional
Outline: (§2)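 Bovine retinal capillary endothelial cells (passages 3–10), grown to confluence (10⁵ cells/well) in EGM with 10% FBS, switched to DME/10% FBS 24 h before assay; treated with 4β-PDBu plus compound in DMSO, 37 °C, 48 h. Lysate (25 mM NH₄OH, 0.5% Triton X-100) incubated with plasminogen and 1 mM chromogenic substrate, 25 °C 45 min, A410 against urokinase/tPA standard curve.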

[8] = biological target: Protein kinase C (PKC); test: (§3) Inhibition of rat brain Protein kinase C
[9] = Inhibition of Bovine heart cAMP-dependent protein kinase; design: species or system Bos taurus
Outline: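 Bovine heart cAMP-dependent kinase catalytic subunit with 200 µg/mL histone type HL substrate in 20 mM HEPES pH 7.5, 10 mM MgCl₂, 30 µM [γ-³²P]ATP; inhibitor in DMSO; 30 °C, 10 min; TCA-stopped, precipitate filtered and scintillation-counted. Average of at least three independent determinations from eight-point titration curves.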

[10] = Effective dose against plasminogen activator activity stimulated by phorbol ester in endothelial cells; assay type: functional; details: Endothelial cell; read-out: ED50 (the source's name)
[11] = Inhibition of rat brain Casein kinase II
[12] = biological target: T2, Protein kinase C zeta type (Homo sapiens, UniProt Q05513); test: Inhibition of Protein kinase C zeta
T2 sequence (Q05513 whole entry): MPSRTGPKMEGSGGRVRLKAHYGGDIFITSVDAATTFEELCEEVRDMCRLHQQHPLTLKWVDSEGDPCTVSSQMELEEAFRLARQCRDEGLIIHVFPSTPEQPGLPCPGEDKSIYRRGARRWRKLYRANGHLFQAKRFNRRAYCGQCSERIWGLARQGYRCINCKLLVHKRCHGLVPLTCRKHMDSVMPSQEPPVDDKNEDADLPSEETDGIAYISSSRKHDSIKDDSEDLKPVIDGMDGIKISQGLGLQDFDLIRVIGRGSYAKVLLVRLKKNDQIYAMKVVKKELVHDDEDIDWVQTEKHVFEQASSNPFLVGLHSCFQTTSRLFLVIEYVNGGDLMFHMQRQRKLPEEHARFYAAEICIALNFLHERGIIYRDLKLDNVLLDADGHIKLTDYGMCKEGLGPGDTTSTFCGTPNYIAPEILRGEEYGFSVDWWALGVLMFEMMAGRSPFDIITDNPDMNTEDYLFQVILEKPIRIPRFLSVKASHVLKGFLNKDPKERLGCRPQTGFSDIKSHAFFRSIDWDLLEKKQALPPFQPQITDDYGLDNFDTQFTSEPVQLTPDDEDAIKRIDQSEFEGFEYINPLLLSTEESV

[13] = biological target: Protein kinase C eta type (Homo sapiens, UniProt P24723); test: Inhibition of Protein kinase C eta
Sequence of Protein kinase C eta type (P24723 whole entry): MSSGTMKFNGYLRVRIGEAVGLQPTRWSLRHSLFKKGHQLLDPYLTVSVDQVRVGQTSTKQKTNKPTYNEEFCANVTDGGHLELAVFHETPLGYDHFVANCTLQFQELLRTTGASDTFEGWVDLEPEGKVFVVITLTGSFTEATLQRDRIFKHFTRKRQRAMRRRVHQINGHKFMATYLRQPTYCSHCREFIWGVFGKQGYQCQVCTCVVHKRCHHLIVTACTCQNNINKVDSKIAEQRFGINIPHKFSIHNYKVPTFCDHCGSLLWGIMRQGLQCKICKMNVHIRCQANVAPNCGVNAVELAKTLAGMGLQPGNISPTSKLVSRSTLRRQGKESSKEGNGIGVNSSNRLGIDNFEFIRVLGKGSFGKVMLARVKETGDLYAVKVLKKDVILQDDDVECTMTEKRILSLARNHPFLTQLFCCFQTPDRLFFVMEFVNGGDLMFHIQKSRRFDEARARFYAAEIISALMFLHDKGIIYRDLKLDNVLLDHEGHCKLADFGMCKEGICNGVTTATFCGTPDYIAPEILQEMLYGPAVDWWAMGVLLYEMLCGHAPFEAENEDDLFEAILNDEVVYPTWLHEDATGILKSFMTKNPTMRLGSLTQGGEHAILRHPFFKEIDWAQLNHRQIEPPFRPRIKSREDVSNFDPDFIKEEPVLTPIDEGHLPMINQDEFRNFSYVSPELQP

[14] = biological target: T3, Protein kinase C epsilon type (Homo sapiens, UniProt Q02156); test: Inhibition of Protein kinase C epsilon
T3 sequence (Q02156 whole entry): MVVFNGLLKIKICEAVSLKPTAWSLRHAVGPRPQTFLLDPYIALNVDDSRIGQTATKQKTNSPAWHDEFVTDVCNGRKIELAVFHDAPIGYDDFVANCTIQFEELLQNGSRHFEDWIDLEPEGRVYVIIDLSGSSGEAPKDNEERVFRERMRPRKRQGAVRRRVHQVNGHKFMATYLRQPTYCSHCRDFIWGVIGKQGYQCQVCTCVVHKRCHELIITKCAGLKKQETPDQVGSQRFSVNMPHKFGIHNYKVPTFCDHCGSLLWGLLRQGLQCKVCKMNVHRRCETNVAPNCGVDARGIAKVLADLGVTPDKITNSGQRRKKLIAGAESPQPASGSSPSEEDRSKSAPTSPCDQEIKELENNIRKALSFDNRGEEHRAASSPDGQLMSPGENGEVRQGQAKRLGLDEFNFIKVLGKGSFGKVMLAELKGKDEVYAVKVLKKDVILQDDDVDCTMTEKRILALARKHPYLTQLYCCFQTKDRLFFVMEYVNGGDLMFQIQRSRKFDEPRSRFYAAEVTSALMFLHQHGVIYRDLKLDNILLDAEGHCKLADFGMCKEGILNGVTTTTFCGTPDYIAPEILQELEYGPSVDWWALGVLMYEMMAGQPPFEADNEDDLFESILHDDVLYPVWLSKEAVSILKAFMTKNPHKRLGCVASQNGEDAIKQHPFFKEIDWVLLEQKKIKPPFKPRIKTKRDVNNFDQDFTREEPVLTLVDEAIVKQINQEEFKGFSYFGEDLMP

[15] = biological target: T1, Protein kinase C beta type; test: Inhibition of Protein kinase C beta 1
[16] = Effective concentration for 50% inhibition of Endothelial cell- based plasminogen activator activity relative to control by beta-PDBu stimulation; assay type: functional; outline: as §2
[17] = Inhibition of purified mammalian brain calcium [Ca(2+)]/Calmodulin dependent kinase
[18] = Concentration for 50% cell death determined by lysosomal staining in the neutral red viability assay; details: read-out: Tox50; outline: as §1
[19] = biological target: Protein kinase C (PKC); test: as §3; remark: listed apart in the source
Outline: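 Purified rat-brain PKC was used as enzyme. Values are averages of at least three independent determinations, each from an eight-point titration curve.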

[20] = Effective concentration for 50% inhibition of endothelial cell based plasminogen activity relative to control by beta-PDBu stimulation; assay type: functional; outline: as §2

| EC50 [20] [nM] | Structure (SMILES) | CC50 [1] [nM] | IC50 [2] [nM] | IC50 [3] [nM] | IC50 [4] [nM] | IC50 [5] [nM] | IC50 [6] [nM] | EC50 [7] [nM] | IC50 [8] [nM] | IC50 [9] [nM] | EC50 [10] [nM] | IC50 [11] [nM] | IC50 [12] [nM] | IC50 [13] [nM] | IC50 [14] [nM] | IC50 [15] [nM] | EC50 [16] [nM] | IC50 [17] [nM] | CC50 [18] [nM] | IC50 [19] [nM] |
| --- | --- | --- | --- | --- | --- | --- | --- | --- | --- | --- | --- | --- | --- | --- | --- | --- | --- | --- | --- | --- |
|  | O=C1NC(=O)C2=C1c1cn(c3ccccc13)CCO[C@H](CNCc1ccccc1)CCn1cc2c2ccccc21 | > 20000 | 7800 | 6500 | > 100000 | 310 | 6300 | 4300 | 4200 | > 100000 | 4300 | > 100000 | 54000 | 2500 | 57000 | 330 |  |  |  |  |
|  | O=C1NC(=O)C2=C1c1cn(c3ccccc13)CCO[C@H](CN1CCOCC1)CCn1cc2c2ccccc21 | > 20000 | 2000 | 2500 |  | 38 |  |  |  |  | 3500 |  | > 5000 | 1700 | > 5000 | 49 |  |  |  |  |
|  | CN1CCN(C[C@@H]2CCn3cc(c4ccccc43)C3=C(C(=O)NC3=O)c3cn(c4ccccc34)CCO2)CC1 | > 20000 | 2800 | 3200 |  | 24 |  |  |  |  | 550 |  | > 5000 | 2000 | > 5000 | 30 | 550 |  |  |  |
|  | CN(C)C[C@@H]1CCn2cc(c3ccccc32)C2=C(C(=O)NC2=O)c2cn(c3ccccc23)CCO1 [RUBOXISTAURIN] |  |  | 300 |  |  |  |  |  | > 100000 | 210 | > 100000 |  | 52 |  |  |  | 6200 | > 20000 | 320 |
| 3000 | O=C1NC(=O)C2=C1c1cn(c3ccccc13)CCO[C@H](CO)CCn1cc2c2ccccc21 |  |  | 2000 | > 100000 |  |  |  |  | > 100000 | 3000 | > 100000 | 8700 | 300 | 79000 |  |  |  |  |  |
|  | NC[C@@H]1CCn2cc(c3ccccc32)C2=C(C(=O)NC2=O)c2cn(c3ccccc23)CCO1 | > 20000 | 2600 | 2100 | 89000 |  | 1100 | 7500 |  | 83000 | 7500 | > 100000 |  | 240 | > 5000 |  |  | 2700 |  |  |
|  | CNC[C@@H]1CCn2cc(c3ccccc32)C2=C(C(=O)NC2=O)c2cn(c3ccccc23)CCO1 |  | 170 | 270 |  |  |  | 240 |  | 49000 | 240 |  |  | 31 | 1100 |  |  |  |  |  |
|  | O=C1NC(=O)C2=C1c1cn(c3ccccc13)CCO[C@H](CNS(=O)(=O)c1ccccc1)CCn1cc2c2ccccc21 | > 2000 | 880 | > 5000 | > 100000 |  | > 5000 | > 2000 | 10000 | > 100000 | > 2000 | > 100000 | > 5000 | 1900 | > 5000 |  |  |  |  |  |
|  | CN[C@@H]1C[C@H]2O[C@@](C)([C@@H]1OC)n1c3ccccc3c3c4c(c5c6ccccc6n2c5c31)C(=O)NC4 [STAUROSPORINE] | < 20 |  |  |  |  |  |  |  |  |  |  |  |  |  |  |  | 4 |  |  |
|  | O=C1NC(=O)C2=C1c1cn(c3ccccc13)CCO[C@H](CN1CCCC1)CCn1cc2c2ccccc21 | > 10000 | 3300 | 2200 | 11000 |  | 3500 | 550 |  | > 100000 | 550 | > 100000 |  | 350 | 3800 |  |  | 5300 |  |  |
